Measured values published in ChEMBL document CHEMBL2177000, “Pharmacokinetic optimization of class-selective histone deacetylase inhibitors and identification of associated candidate predictive biomarkers of hepatocellular carcinoma tumor response” (J Med Chem, 2012).

Experiments:
[1] = target: Histone deacetylase (Homo sapiens) (UniProt Q13547+O15379+Q9UBN7+Q92769+Q9UQL6+Q8WUI4+Q9BY41+Q96DB2+P56524+Q9UKV0+Q969S8); assay: Inhibition of Class 1 histone deacetylase in human HeLa cells assessed as induction in p21 protein expression at 3 uM incubated for 16 hrs by luciferase reporter gene assay relative to HDAC inhibitor entinostat; format: cell-based; design: scale not given: the % may be the effect or the level left
[2] = Clearance in human liver microsomes at 1 uM incubated for 10 mins by LC-MS/MS method; format: ADME, Microsome
Summary of the method: (§1)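 Liver microsomes (human or mouse, 0.5 mg/mL) in 100 mM potassium phosphate pH 7.4 with 1 μM compound, prewarmed 10 min at 37 °C, started with NADPH (10 mM); stopped at 0, 3, 6, 9, 15, 30 min with ice-cold methanol containing tolbutamide internal standard; LC-MS/MS. Hepatic clearance (mL/min/kg) calculated from intrinsic clearance.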

[3] = Clearance in mouse liver microsomes at 1 uM incubated for 10 mins by LC-MS/MS method; format: ADME, Microsome; summary of the method: as §1

| SMILES | Activity [1] [%] | CLhep predicted at 1 µM [2] [mL/min/kg] | CLhep predicted at 1 µM [3] [mL/min/kg] |
| --- | --- | --- | --- |
| CN1C[C@H](C(=O)Nc2ccncc2)[C@@H](c2ccc(/C=C/C(=O)Nc3ccccc3N)cc2)C1 (racemic) | 50 |  |  |
| CN1C[C@H](C(=O)Nc2cccc(F)c2)[C@@H](c2ccc(/C=C/C(=O)Nc3ccccc3N)cc2)C1 (racemic) | 190 | 6 | 56 |
| CCN1C[C@H](C(=O)Nc2ccc(Cl)cc2)[C@@H](c2ccc(/C=C/C(=O)Nc3ccccc3N)cc2)C1 (racemic) | 170 | 12 | 35 |
| Cc1ccc(NC(=O)[C@H]2CN(C)C[C@@H]2c2ccc(/C=C/C(=O)Nc3ccccc3N)cc2)cn1 (racemic) | 130 | 8 | 57 |
| COc1cccc(NC(=O)[C@H]2CN(C)C[C@@H]2c2ccc(/C=C/C(=O)Nc3ccccc3N)cc2)c1 (racemic) | 170 | 14 | 65 |
| CN1C[C@H](C(=O)Nc2ccc(Cl)cc2F)[C@@H](c2ccc(/C=C/C(=O)Nc3ccccc3N)cc2)C1 (racemic) | 200 | 11 | 43 |
| CN1C[C@H](C(=O)N2CCCCC2)[C@@H](c2ccc(/C=C/C(=O)Nc3ccccc3N)cc2)C1 (racemic) | 10 | 9 | 42 |
| CN1C[C@H](C(=O)Nc2ccc(Cl)cc2)[C@@H](c2ccc(/C=C/C(=O)Nc3ccccc3N)cc2)C1 (racemic) | 240 |  |  |
| CN1C[C@H](C(=O)Nc2ccc(C#N)cc2)[C@@H](c2ccc(/C=C/C(=O)Nc3ccccc3N)cc2)C1 (racemic) | 80 | 1 | 35 |
| CN1C[C@H](C(=O)Nc2ccc(C3CC3)cc2)[C@@H](c2ccc(/C=C/C(=O)Nc3ccccc3N)cc2)C1 (racemic) | 60 | 12 | 60 |
| Nc1ccccc1NC(=O)/C=C/c1ccc([C@H]2CN(CCF)C[C@@H]2C(=O)Nc2ccc(Cl)cc2)cc1 (racemic) | 180 | 17 | 51 |
| Cc1cc(NC(=O)[C@H]2CN(C)C[C@@H]2c2ccc(/C=C/C(=O)Nc3ccccc3N)cc2)ccc1F (racemic) | 200 | 15 | 62 |
| CN1C[C@H](C(=O)Nc2ccc(Cl)cn2)[C@@H](c2ccc(/C=C/C(=O)Nc3ccccc3N)cc2)C1 (racemic) | 150 | 13 | 31 |
| CN1C[C@H](C(=O)Nc2ccc(F)cc2F)[C@@H](c2ccc(/C=C/C(=O)Nc3ccccc3N)cc2)C1 (racemic) | 180 | 12 | 27 |
| Nc1ccccc1NC(=O)/C=C/c1ccc([C@H]2CN(CC(F)(F)F)C[C@@H]2C(=O)Nc2ccc(Cl)cc2)cc1 (racemic) | 100 | 15 | 35 |
| CN1C[C@H](C(=O)Nc2ccc(Cl)c(Cl)c2)[C@@H](c2ccc(/C=C/C(=O)Nc3ccccc3N)cc2)C1 (racemic) | 160 | 14 | 36 |
| Cc1cccc(NC(=O)[C@H]2CN(C)C[C@@H]2c2ccc(/C=C/C(=O)Nc3ccccc3N)cc2)c1 (racemic) | 350 | 14 | 74 |
| CCNC(=O)N1C[C@H](C(=O)Nc2ccc(Cl)cc2)[C@@H](c2ccc(/C=C/C(=O)Nc3ccccc3N)cc2)C1 (racemic) | 40 | 9 | 25 |
| CN1C[C@H](C(=O)Nc2ccc(Cl)cc2)[C@@H](c2cnc(/C=C/C(=O)Nc3ccccc3N)cn2)C1 (racemic) | > 300 | 11 | 25 |
| CN1C[C@H](C(=O)Nc2ccc(Br)cc2)[C@@H](c2ccc(/C=C/C(=O)Nc3ccccc3N)cc2)C1 (racemic) | 40 | 3 | 16 |
| COCCN1C[C@H](C(=O)Nc2ccc(Cl)cc2)[C@@H](c2ccc(/C=C/C(=O)Nc3ccccc3N)cc2)C1 (racemic) | 250 | 6 | 72 |

Continued, values first:

| Activity [1] [%] | CLhep predicted at 1 µM [2] [mL/min/kg] | CLhep predicted at 1 µM [3] [mL/min/kg] | SMILES |
| --- | --- | --- | --- |
| 190 | 17 | 51 | N#CCN1C[C@H](C(=O)Nc2ccc(Cl)cc2)[C@@H](c2ccc(/C=C/C(=O)Nc3ccccc3N)cc2)C1 (racemic) |
| 170 | 10 | 67 | CN1C[C@H](C(=O)Nc2ccccc2F)[C@@H](c2ccc(/C=C/C(=O)Nc3ccccc3N)cc2)C1 (racemic) |
| 140 | 8 | 40 | CN1C[C@H](C(=O)Nc2ccccn2)[C@@H](c2ccc(/C=C/C(=O)Nc3ccccc3N)cc2)C1 (racemic) |
| 10 | 6 | 23 | CN1C[C@H](C(=O)Nc2ccc(C(F)(F)F)cc2)[C@@H](c2ccc(/C=C/C(=O)Nc3ccccc3N)cc2)C1 (racemic) |
| 70 | 8 | 12 | CC(C)NC(=O)[C@H]1CN(C)C[C@@H]1c1ccc(/C=C/C(=O)Nc2ccccc2N)cc1 (racemic) |
| 70 | 10 | 54 | CC(C)c1ccc(NC(=O)[C@H]2CN(C)C[C@@H]2c2ccc(/C=C/C(=O)Nc3ccccc3N)cc2)cc1 (racemic) |
| 90 | 16 | 49 | Nc1ccccc1NC(=O)/C=C/c1ccc([C@H]2CN(CC(F)F)C[C@@H]2C(=O)Nc2ccc(Cl)cc2)cc1 (racemic) |
| 90 | 19 | 83 | CCN(CC)C(=O)N1C[C@H](C(=O)Nc2ccc(Cl)cc2)[C@@H](c2ccc(/C=C/C(=O)Nc3ccccc3N)cc2)C1 (racemic) |
| 170 | 14 | 54 | COc1ccc(NC(=O)[C@H]2CN(C)C[C@@H]2c2ccc(/C=C/C(=O)Nc3ccccc3N)cc2)cc1 (racemic) |
| 230 | 7 | 58 | CN1C[C@H](C(=O)Nc2cccc(Cl)c2)[C@@H](c2ccc(/C=C/C(=O)Nc3ccccc3N)cc2)C1 (racemic) |
| 70 | 3 | 81 | Nc1ccccc1NC(=O)/C=C/c1ccc([C@H]2CN(Cc3ccccc3)C[C@@H]2C(=O)Nc2ccc(Cl)cc2)cc1 (racemic) |
| 90 | 13 | 42 | Nc1ccccc1NC(=O)/C=C/c1ccc([C@H]2CN(C3COC3)C[C@@H]2C(=O)Nc2ccc(Cl)cc2)cc1 (racemic) |
| 180 | 9 | 61 | CN1C[C@H](C(=O)NC2CCCC2)[C@@H](c2ccc(/C=C/C(=O)Nc3ccccc3N)cc2)C1 (racemic) |
| 180 | 15 | 34 | CN1C[C@H](C(=O)Nc2ccc(F)c(Cl)c2)[C@@H](c2ccc(/C=C/C(=O)Nc3ccccc3N)cc2)C1 (racemic) |
| > 300 | 12 | 38 | CN1C[C@H](C(=O)Nc2ccc(Cl)cc2)[C@@H](c2ccc(/C=C/C(=O)Nc3ccccc3N)nc2)C1 (racemic) |
| 200 | 15 | 43 | CN1C[C@H](C(=O)Nc2ccc(F)c(Br)c2)[C@@H](c2ccc(/C=C/C(=O)Nc3ccccc3N)cc2)C1 (racemic) |
| 80 | 10 | 7 | CN1C[C@H](C(=O)NC2CC2)[C@@H](c2ccc(/C=C/C(=O)Nc3ccccc3N)cc2)C1 (racemic) |
| 80 | 10 | 41 | CN1C[C@H](C(=O)Nc2cccnc2)[C@@H](c2ccc(/C=C/C(=O)Nc3ccccc3N)cc2)C1 (racemic) |
| 260 | 15 | 62 | Cc1ccc(NC(=O)[C@H]2CN(C)C[C@@H]2c2ccc(/C=C/C(=O)Nc3ccccc3N)cc2)cc1 (racemic) |
| 210 | 15 | 65 | Cc1cc(NC(=O)[C@H]2CN(C)C[C@@H]2c2ccc(/C=C/C(=O)Nc3ccccc3N)cc2)ccc1Cl (racemic) |
| 270 | 7 | 67 | CN1C[C@H](C(=O)Nc2ccccc2)[C@@H](c2ccc(/C=C/C(=O)Nc3ccccc3N)cc2)C1 (racemic) |
| 120 | 11 | 44 | Nc1ccccc1NC(=O)/C=C/c1ccc([C@H]2CN(c3ncccn3)C[C@@H]2C(=O)Nc2ccc(Cl)cc2)cc1 (racemic) |
